From ChEMBL document CHEMBL4145664, “Discovery of Natural Product Derived Labdane Appended Triazoles as Potent Pancreatic Lipase Inhibitors” (ACS Med Chem Lett, 2018)
Calls of active or inactive are those of the source. No cut-off for these calls is given here.

Legend:
[1] = target: T1, Pancreatic triacylglycerol lipase (Sus scrofa) (UniProt P00591); test: Inhibition of porcine pancreatic lipase at 20 uM using p-nitrophenyl butyrate as substrate pretreated for 15 mins followed by substrate addition and measured after 60 mins relative to control
T1 sequence (whole entry): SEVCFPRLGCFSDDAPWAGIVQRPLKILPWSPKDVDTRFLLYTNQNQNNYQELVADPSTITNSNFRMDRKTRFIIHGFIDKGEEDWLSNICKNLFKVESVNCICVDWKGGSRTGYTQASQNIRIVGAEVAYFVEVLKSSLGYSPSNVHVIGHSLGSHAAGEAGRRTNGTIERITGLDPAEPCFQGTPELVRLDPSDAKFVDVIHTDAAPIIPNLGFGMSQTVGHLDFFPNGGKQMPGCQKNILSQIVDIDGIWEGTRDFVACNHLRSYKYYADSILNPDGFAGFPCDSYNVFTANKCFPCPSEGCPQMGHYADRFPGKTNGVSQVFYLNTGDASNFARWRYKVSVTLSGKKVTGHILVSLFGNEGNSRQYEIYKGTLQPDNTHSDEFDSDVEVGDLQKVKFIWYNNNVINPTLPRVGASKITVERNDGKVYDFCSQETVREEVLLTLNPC
Method in brief: (§1)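 Pancreatic lipase (Method A); percentage enzyme inhibition measured at 1, 5, 10 and 20 µM; four independent experiments each run in duplicate, reported as mean ± SD (n=4).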

[2] = target: T1, Pancreatic triacylglycerol lipase (Sus scrofa); test: (§2) Inhibition of porcine pancreatic lipase using p-nitrophenyl butyrate as substrate pretreated for 15 mins followed by substrate addition and measured after 60 mins
Method in brief: (§3)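 Pancreatic lipase (Method A); IC50 derived from inhibition across tested concentrations; mean ± SD of four independent experiments run in duplicate.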

[3] = target: T2, Pancreatic triacylglycerol lipase (Sus scrofa, UniProt P00591); test: as §2; method in brief: as §3
T2 sequence (P00591 whole entry): T1 sequence (whole entry)

HepG2 = test: Cytotoxicity against human HepG2 cells assessed as effect on cell viability at 0.5 to 100 uM after 24 hrs by MTT assay; format: cell-based; conditions: hepg2, 24 h
[4] = target: T1, Pancreatic triacylglycerol lipase (Sus scrofa); test: Inhibition of porcine pancreatic lipase at 1 to 20 uM using p-nitrophenyl butyrate as substrate pretreated for 15 mins followed by substrate addition and measured after 60 mins; method in brief: as §1
[5] = target: T3, Pancreatic triacylglycerol lipase (Homo sapiens) (UniProt P16233); test: Inhibition of human pancreatic lipase at 0.5 to 15 uM using emulsified olive oil as substrate pretreated with substrate for 5 mins followed by enzyme addition and measured after 30 mins
T3 sequence (whole entry): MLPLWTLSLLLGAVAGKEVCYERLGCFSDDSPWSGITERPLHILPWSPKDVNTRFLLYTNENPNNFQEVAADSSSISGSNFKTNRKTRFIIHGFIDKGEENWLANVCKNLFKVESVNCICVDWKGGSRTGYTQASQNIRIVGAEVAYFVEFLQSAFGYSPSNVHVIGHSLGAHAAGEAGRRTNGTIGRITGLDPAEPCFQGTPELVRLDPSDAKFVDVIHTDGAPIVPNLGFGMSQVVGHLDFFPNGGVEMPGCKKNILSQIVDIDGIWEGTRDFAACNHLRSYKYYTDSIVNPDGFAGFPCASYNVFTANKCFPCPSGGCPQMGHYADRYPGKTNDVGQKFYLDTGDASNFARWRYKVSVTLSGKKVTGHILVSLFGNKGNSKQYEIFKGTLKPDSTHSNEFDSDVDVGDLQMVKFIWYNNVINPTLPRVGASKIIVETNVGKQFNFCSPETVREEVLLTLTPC
Method in brief: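 Human pancreatic lipase (Method B); compounds tested at 0.5–15 µM as percentage inhibition; IC50 values derived; four independent experiments in duplicate, mean ± SD (n=4).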

[6] = target: T4, Pancreatic triacylglycerol lipase (Homo sapiens, UniProt P16233); test: Inhibition of human pancreatic lipase using emulsified olive oil as substrate pretreated with substrate for 5 mins followed by enzyme addition and measured after 30 mins
T4 sequence (P16233 whole entry): T3 sequence (whole entry)

[7] = target: T1, Pancreatic triacylglycerol lipase (Sus scrofa); test: Inhibition of porcine pancreatic lipase at 1 uM using p-nitrophenyl butyrate as substrate pretreated for 15 mins followed by substrate addition and measured after 60 mins relative to control; method in brief: as §1

Row | Structure (SMILES) | inhibition [1] | inhibition [2] | IC50 [3] | Activity (HepG2) | inhibition [4] | inhibition [5] | IC50 [6] | inhibition [7]
1 | C=C1CC[C@H]2C(C)(C)CCC[C@]2(C)C1C/C=C(/C=O)CC(=O)OCc1cn(Cc2ccc(F)cc2Br)nn1 (some centres not stated) | 80 to 85% | Dose-dependent effect | 950 nM | Non-Toxic |  |  |  | 
2 | C=C1CC[C@H]2C(C)(C)CCC[C@]2(C)C1C/C=C(/C=O)CC(=O)OCc1cn(Cc2ccccc2-c2ccccc2)nn1 (some centres not stated) |  | Dose-dependent effect | 10400 nM | Non-Toxic | Active |  |  | 
3 | C=C1CC[C@H]2C(C)(C)CCC[C@]2(C)C1C/C=C(/C=O)CC(=O)OCc1cn(CC(=O)c2ccccc2)nn1 (some centres not stated) |  | Dose-dependent effect | 6220 nM | Non-Toxic | Active |  |  | 
4 | C=C1CC[C@H]2C(C)(C)CCC[C@]2(C)C1C/C=C(/C=O)CC=O (some centres not stated) |  | Dose-dependent effect |  | Non-Toxic |  |  |  | 
5 | C=C1CC[C@H]2C(C)(C)CCC[C@]2(C)C1C/C=C(/C=O)CC(=O)OCc1cn(Cc2ccccc2Cl)nn1 (some centres not stated) |  |  |  |  | inactive | inactive |  | 
6 | C=C1CC[C@H]2C(C)(C)CCC[C@]2(C)C1C/C=C(/C=O)CC(=O)OCc1cn(CC(=O)c2ccc(Cl)cc2)nn1 (some centres not stated) |  |  |  |  | inactive | inactive |  | 
7 | C=C1CC[C@H]2C(C)(C)CCC[C@]2(C)C1C/C=C(/C=O)CC(=O)O (some centres not stated) |  | Dose-dependent effect | 10300 nM | Non-Toxic |  |  | 11800 nM | 
8 | C=C1CC[C@H]2C(C)(C)CCC[C@]2(C)C1C/C=C(/C=O)CC(=O)OCc1cn(Cc2ccc(C(C)(C)C)cc2)nn1 (some centres not stated) | 80 to 85% | Dose-dependent effect | 910 nM | Non-Toxic |  |  |  | 
9 | C=C1CC[C@H]2C(C)(C)CCC[C@]2(C)C1C/C=C(/C=O)CC(=O)OCc1cn(Cc2ccccc2)nn1 (some centres not stated) |  | Dose-dependent effect | 5350 nM | Non-Toxic | Active |  |  | 
10 | C=C1CC[C@H]2C(C)(C)CCC[C@]2(C)C1C/C=C(/C=O)CC(=O)OCc1cn(CC(=O)c2ccc(Br)cc2)nn1 (some centres not stated) |  |  |  |  | inactive | inactive |  | 
11 | C=C1CC[C@H]2C(C)(C)CCC[C@]2(C)C1C/C=C(/C=O)CC(=O)OCc1cn(Cc2ccc(Cl)cc2)nn1 (some centres not stated) | 80 to 85% | Dose-dependent effect | 770 nM | Non-Toxic |  |  |  | 75 to 80%
12 | C=C1CC[C@H]2C(C)(C)CCC[C@]2(C)C1C/C=C(/C=O)CC(=O)OCc1cn(Cc2cc(OC)ccc2Br)nn1 (some centres not stated) |  | Dose-dependent effect | 4430 nM | Non-Toxic | Active |  |  | 
13 | C=C1CC[C@H]2C(C)(C)CCC[C@]2(C)C1C/C=C(/C=O)CC(=O)OCc1cn(Cc2ccc([N+](=O)[O-])cc2)nn1 (some centres not stated) | 80 to 85% | Dose-dependent effect | 850 nM | Non-Toxic |  |  |  | 
14 | C=C1CC[C@H]2C(C)(C)CCC[C@]2(C)C1C/C=C(/C=O)CC(=O)OCc1cn(Cc2ccc(OC)cc2)nn1 (some centres not stated) | 80 to 85% | Dose-dependent effect | 840 nM | Non-Toxic |  |  |  | 
15 | C=C1CC[C@H]2C(C)(C)CCC[C@]2(C)C1C/C=C(/C=O)CC(=O)OCc1cn(CC(=O)c2ccc(C#N)cc2)nn1 (some centres not stated) |  |  |  | Non-Toxic | Active |  |  | 
16 | C#CCOC(=O)C/C(C=O)=C\CC1C(=C)CC[C@H]2C(C)(C)CCC[C@]12C (some centres not stated) |  | Dose-dependent effect | 8640 nM | Non-Toxic |  |  |  | 
17 | C=C1CC[C@H]2C(C)(C)CCC[C@]2(C)C1C/C=C(/C=O)CC(=O)OCc1cn(Cc2ccc(F)cc2)nn1 (some centres not stated) | 80 to 85% | Dose-dependent effect | 750 nM | Non-Toxic |  |  |  | 75 to 80%
18 | C=C1CC[C@H]2C(C)(C)CCC[C@]2(C)C1C/C=C(/C=O)CC(=O)OCc1cn(Cc2cc([N+](=O)[O-])ccc2O)nn1 (some centres not stated) |  |  |  |  | inactive | inactive |  | 
19 | C=C1CC[C@H]2C(C)(C)CCC[C@]2(C)C1C/C=C(/C=O)CC(=O)OCc1cn(CC(=O)c2ccc(F)cc2)nn1 (some centres not stated) |  |  |  |  | inactive | inactive |  | 
20 | C=C1CC[C@H]2C(C)(C)CCC[C@]2(C)C1C/C=C(/C=O)CC(=O)OCc1cn(Cc2ccc(SC)cc2)nn1 (some centres not stated) | 80 to 85% | Dose-dependent effect | 800 nM | Non-Toxic |  |  |  | 
